Data: ChEMBL document CHEMBL4393718, “Synthesis, biological evaluation and computational study of novel isoniazid containing 4H-Pyrimido[2,1-b]benzothiazoles derivatives” (2019)
Converted amounts (≈) assume the structure as drawn.

Legend:
Assay type in all cases: functional
[1] = test system: Klebsiella aerogenes; experiment: Antimicrobial activity against Enterobacter aerogenes MTCC 8558 incubated for 24 hrs by well diffusion method
Procedure, shortened: (§1)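 Well diffusion assay on nutrient agar plates. The read-out is the mean inhibition zone diameter in mm.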

[2] = test system: Klebsiella aerogenes; experiment: Activity index, ratio of IZ for test compound to IZ for streptomycin for antimicrobial activity against Enterobacter aerogenes MTCC 8558 incubated for 24 hrs by well diffusion method
Procedure, shortened: (§2)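 Well diffusion on nutrient agar plates. The activity index is the mean inhibition zone of the derivative divided by the inhibition zone of the standard antibiotic.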

[3] = test system: Escherichia coli; experiment: Antimicrobial activity against Escherichia coli MTCC 1610 incubated for 24 hrs by well diffusion method; procedure, shortened: as §1
[4] = test system: Escherichia coli; experiment: Activity index, ratio of IZ for test compound to IZ for streptomycin for antimicrobial activity against Escherichia coli MTCC 1610 incubated for 24 hrs by well diffusion method; procedure, shortened: as §2
[5] = test system: Micrococcus luteus; experiment: Antimicrobial activity against Micrococcus luteus MTCC 11948 incubated for 24 hrs by well diffusion method; procedure, shortened: as §1
[6] = test system: Micrococcus luteus; experiment: Activity index, ratio of IZ for test compound to IZ for streptomycin for antimicrobial activity against Micrococcus luteus MTCC 11948 incubated for 24 hrs by well diffusion method; procedure, shortened: as §2
[7] = test system: Bacillus cereus; experiment: Antimicrobial activity against Bacillus cereus MTCC 8558 incubated for 24 hrs by well diffusion method; procedure, shortened: as §1
[8] = test system: Bacillus cereus; experiment: Activity index, ratio of IZ for test compound to IZ for streptomycin for antimicrobial activity against Bacillus cereus MTCC 8558 incubated for 24 hrs by well diffusion method; procedure, shortened: as §2
[9] = test system: Mycobacterium tuberculosis; experiment: Antitubercular activity against Mycobacterium tuberculosis H37Rv assessed as viable colony forming unit at 1000 ug/ml incubated for 42 days by Lowensteine-Jensen method (reference value: 123 CFU)
[10] = test system: Mycobacterium tuberculosis; experiment: Antitubercular activity against Mycobacterium tuberculosis H37Rv assessed as reduction in viable colony forming unit at 1000 ug/ml incubated for 42 days by Lowensteine-Jensen method relative to control
Procedure, shortened: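 H37Rv cultured on Lowenstein-Jensen medium with compound or untreated control; colony forming units counted on the L-J medium. Percent inhibition = (Cc − Ct)/Cc × 100, where c is control and t is test.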

[11] = test system: Mycobacterium tuberculosis; experiment: Antitubercular activity against Mycobacterium tuberculosis H37Rv incubated for 42 days by Lowensteine-Jensen method

SMILES	inhibition zone (IZ) [1] [mm]	Activity_index [2]	inhibition zone (IZ) [3] [mm]	Activity_index [4]	inhibition zone (IZ) [5] [mm]	Activity_index [6]	inhibition zone (IZ) [7] [mm]	Activity_index [8]	Activity [9] [CFU]	inhibition at 1000 µg/mL [10] [%]	MIC [11] [µg/mL]
CCOc1ccc2c(c1)SC1=NC(C)=C(C(=O)NNC(=O)c3ccncc3)C(c3ccccn3)N12 (stereo unspecified)	25	1.042	13	0.542	23	0.958	18	0.75	45	63.4	62.5 (≈ 128 µM)
CC1=C(C(=O)NNC(=O)c2ccncc2)C(c2ccccn2)N2C(=N1)Sc1cc(C)ccc12 (stereo unspecified)	15	0.625	21	0.875	19	0.792	19	0.792	56	54.5	500 (≈ 1100 µM)
CC1=C(C(=O)NNC(=O)c2ccncc2)C(c2ccccn2)N2C(=N1)Sc1cccc(C)c12 (stereo unspecified)	23	0.958	17	0.708	23	0.958	23	0.958	65	47.1	1000 (≈ 2190 µM)
CC1=C(C(=O)NNC(=O)c2ccncc2)C(c2ccccn2)N2C(=N1)Sc1cc(C)c(C)cc12 (stereo unspecified)	19	0.792	15	0.625	19	0.792	19	0.792	22	82.1	12.5 (≈ 26.6 µM)
CC1=C(C(=O)NNC(=O)c2ccncc2)C(c2ccccn2)N2C(=N1)Sc1cc([N+](=O)[O-])ccc12 (stereo unspecified)	17	0.708	16	0.667	14	0.583	24	1	53	56.9	250 (≈ 513 µM)
CC1=C(C(=O)NNC(=O)c2ccncc2)C(c2ccccn2)N2C(=N1)Sc1cc(Cl)ccc12 (stereo unspecified)	16	0.667	18	0.75	16	0.667	17	0.708	35	71.5	125 (≈ 262 µM)
CC1=C(C(=O)NNC(=O)c2ccncc2)C(c2ccccn2)N2C(=N1)Sc1cc(Br)ccc12 (stereo unspecified)	20	0.833	19	0.792	15	0.625	18	0.75	33	73.2	62.5 (≈ 120 µM)
COc1cccc2c1N1C(=NC(C)=C(C(=O)NNC(=O)c3ccncc3)C1c1ccccn1)S2 (stereo unspecified)	23	0.958	17	0.708	17	0.708	26	1.083	61	50.4	125 (≈ 265 µM)
CC1=C(C(=O)NNC(=O)c2ccncc2)C(c2ccccn2)N2C(=N1)Sc1cc(OC(F)(F)F)ccc12 (stereo unspecified)	22	0.917	19	0.792	18	0.75	19	0.792	25	79.7	6.25 (≈ 11.9 µM)
CC1=C(C(=O)NNC(=O)c2ccncc2)C(c2ccccn2)N2C(=N1)Sc1cccc(Cl)c12 (stereo unspecified)	18	0.75	22	0.917	17	0.708	16	0.667	23	81.3	50 (≈ 105 µM)
CC1=C(C(=O)NNC(=O)c2ccncc2)C(c2ccccn2)N2C(=N1)Sc1ccccc12 (stereo unspecified)	19	0.792	13	0.542	20	0.833	22	0.917	37	69.9	125 (≈ 282 µM)
CC1=C(C(=O)NNC(=O)c2ccncc2)C(c2ccccn2)N2C(=N1)Sc1cc(F)ccc12 (stereo unspecified)	19	0.792	24	1	19	0.792	12	0.5	24	80.5	25 (≈ 54.3 µM)
COc1ccc2c(c1)SC1=NC(C)=C(C(=O)NNC(=O)c3ccncc3)C(c3ccccn3)N12 (stereo unspecified)	22	0.917	15	0.625	22	0.917	15	0.625	62	49.6	500 (≈ 1060 µM)
CC1=C(C(=O)NNC(=O)c2ccncc2)C(c2ccccn2)N2C(=N1)Sc1cc(O)ccc12 (stereo unspecified)	20	0.833	24	1	16	0.667	24	1	39	68.3	100 (≈ 218 µM)
NNC(=O)c1ccncc1 [ISONIAZID]									1	99.2	0.2 (≈ 1.46 µM)
CN[C@@H]1[C@H](O[C@H]2[C@H](O[C@H]3[C@H](O)[C@@H](O)[C@H](N=C(N)N)[C@@H](O)[C@@H]3N=C(N)N)O[C@@H](C)[C@]2(O)C=O)O[C@@H](CO)[C@H](O)[C@H]1O [STREPTOMYCIN]	24		24		24		24				
